Experimental data reported in ChEMBL document CHEMBL4049421, “Design, Synthesis, and Pharmacological Characterization of N-(4-(2 (6,7-Dimethoxy-3,4-dihydroisoquinolin-2(1H)yl)ethyl)phenyl)quinazolin-4-amine Derivatives: Novel Inhibitors Reversing P-Glycoprotein-Mediated Multidrug Resistance” (J Med Chem, 2017).
pIC50: −log10 of the molar value. Active and inactive are the calls of the source. The calls are words filed in the database; no cut-off is given here.

How the values were obtained:
[1] = Cytotoxicity against human K562 cells assessed as cell viability at 1.0 uM after 48 hrs by MTT assay (reference value: >99%); type: cell-based; settings: read-out: Activity
[2] = Cytotoxicity against human K562/A02 cells assessed as cell viability at 1.0 uM after 48 hrs by MTT assay (reference value: >99%); type: cell-based; settings: read-out: Activity
Homo sapiens [3] = species on record: Homo sapiens; test: Inhibition of P-gp in human K562/A02 cells assessed as potentiation of doxorubicin-induced cytotoxicity by measuring fold reduction in doxorubicin IC50 at 1.0 uM after 48 hrs by MTT assay relative to doxorubicin alone; type: cell-based
Method in brief: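 K562/A02 cells (1×10^4 cells per well) were exposed to a DOX concentration series, alone or with modulator at 1.0 μM, for 48 h. Viability was read by MTT at 490 nm. Reversal fold = DOX IC50 without inhibitor / DOX IC50 with inhibitor, mean ± SD of three tests.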

Homo sapiens [4] = species on record: Homo sapiens; test: Inhibition of P-gp in human K562/A02 cells assessed as accumulation of doxorubicin at 0.1 uM to 5.0 uM after 150 mins by fluorescence spectrophotometric analysis; type: cell-based
Method in brief: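 K562/A02 cells (4×10^5) were incubated 150 min at 37 °C with 20.0 μM DOX plus modulator at various concentrations, with 0.1% DMSO as negative control. Cells were washed with cold PBS and lysed in HCl/Triton X-100/isopropanol. DOX fluorescence was read at ex 460 / em 587 nm. Mean ± SD, n = 3.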

Homo sapiens [5] = species on record: Homo sapiens; test: Inhibition of P-gp mediated efflux in human K562/A02 cells assessed as intracellular Rh123 accumulation at 1.0 uM measure up to 90 mins by flow cytometric analysis; type: cell-based
Method in brief: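 K562/A02 cells were loaded with 5 μM Rh123 for 90 min at 37 °C and washed three times. They were then incubated with or without modulator at 37 °C for 5, 10, 25, 30, 60 and 90 min. Retained Rh123 MFI per 10000 cells was measured by flow cytometry. 0.1% DMSO negative control, n = 3.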

Homo sapiens [6] = species on record: Homo sapiens; test: Inhibition of ATPase activity in human P-gp membrane fraction at 0.5 uM in presence of ATP after 1 hr by luciferase […]; type: cell membranes
Method in brief: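 Human P-gp membrane fraction (~25 μg) was incubated with compound at 0.5, 5.0 or 50.0 μM in 0.5% DMSO, with a 100 μM sodium vanadate reference. Reaction was started with 5.0 mM MgATP, 1 h at 37 °C. Remaining ATP was read by luciferase luminescence after 20 min at room temperature, relative to vanadate. n = 3.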

Rattus norvegicus = test: Effect on plasma concentration of doxorubicin in Sprague-Dawley rat at 5 mg/kg, iv co-administered with doxorubicin measured after 8 hrs by LC-MS/MS analysis; type: ADME, organism-based; settings: in vivo
Method in brief: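 Male SD rats received DOX 10 mg/kg i.v. alone or with modulator 5 mg/kg i.v. Orbital blood was taken at 5 min to 8 h. Plasma DOX was measured by LC-MS/MS with DNR (0.5 μg/mL) as internal standard. Mean ± SD, n = 3.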

K562 [7] = test: Cytotoxicity against human K562 cells assessed as reduction in cell viability after 48 hrs by MTT assay; type: functional, cell-based; settings: K562, 48 h
Method in brief: (§1)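 MTT assay on HUVEC, K562 or K562/A02 cells seeded at 1×10^4 cells per well, using serial compound concentrations. Formazan was dissolved in DMSO and read at 490 nm. IC50 was obtained from log dose–response curves, mean ± SD of three independent tests.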

K562/A02 [8] = test: Cytotoxicity against human K562/A02 cells assessed as reduction in cell viability after 48 hrs by MTT assay; type: functional, cell-based; settings: K562/A02, 48 h; method in brief: as §1
HUVEC = test: Cytotoxicity against HUVEC assessed as reduction in cell viability after 48 hrs by MTT assay; type: cell-based; settings: Homo sapiens; method in brief: as §1
[9] = Selective ratio of IC50 for human K562/A02 cells to IC50 for human K562 cells; type: functional
K562 [10] = test: Antiproliferative activity against human K562 cells assessed as cell viability at 5.0 uM after 48 hrs by MTT assay (reference value: >99%); type: functional; settings: K562, 48 h, read-out: Activity
K562/A02 [11] = test: Antiproliferative activity against human K562/A02 cells assessed as cell viability at 5.0 uM after 48 hrs by MTT assay (reference value: >99%); type: functional; settings: K562/A02, 48 h, read-out: Activity
[12] = Elimination half life in Sprague-Dawley rat at 10 mg/kg, iv by LC-MS/MS analysis; type: ADME, organism-based; settings: in vivo, read-out: beta t1/2 (converted)
[13] = Inhibition of CYP3A4 in rat liver microsomes assessed as decrease in 6beta-OH testosterone levels using testosterone as substrate by HPLC analysis; type: ADME
Method in brief: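 Rat liver microsomes were isolated by differential centrifugation, with protein measured by Bradford assay. They were incubated with testosterone, without or with inhibitor at 2.5, 5.0, 10.0, 20.0 and 40.0 μM; ketoconazole was the reference inhibitor. 6β-OH testosterone was quantified by C18 reverse-phase HPLC (water/acetonitrile gradient, 35 °C, 1.0 mL/min, UV 254 nm). Mean ± SD, three independent experiments.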

[14] = Cytotoxicity against human K562/A02 cells assessed as cell viability at 5.0 uM after 48 hrs by MTT assay (reference value: >99%); type: cell-based; settings: read-out: Activity
Homo sapiens [15] = species on record: Homo sapiens; settings: 5 uM
Homo sapiens [16] = species on record: Homo sapiens; settings: 5 uM; remark: listed apart in the source
Homo sapiens [17] = species on record: Homo sapiens; settings: 5.0 uM
in vitro = settings: human, K562 cells

Q: For `COc1cc2c(cc1OC)CN(CCc1ccc(Nc3nc(-c4ccccc4)nc4ccccc34)cc1)CC2`, which viability at 48 h, 1 µM [1] is on record?
A: 98.7%

Q: And the viability at 48 h, 1 µM [2]?
A: > 99%

Q: What about the fold change (FC) (Homo sapiens [3]) of the same molecule?
A: 7.7

Q: Which viability at 48 h, 1 µM [1] does the source give for `COc1cc2c(cc1OC)CN(CCc1ccc(Nc3nc(-c4ccc5ccccc5n4)nc4ccccc34)cc1)CC2` here?
A: > 99%

Q: What about the viability at 48 h, 1 µM [2] of the same molecule?
A: 92.1%

Q: What about the fold change (FC) (Homo sapiens [3]) of the same molecule?
A: 2.6

Q: Which viability at 48 h, 1 µM [1] does the source give for `COc1cc2c(cc1OC)CN(CCc1ccc(Nc3nc(-c4ccc5c(c4)OCO5)nc4ccccc34)cc1)CC2` here?
A: 91.4%

Q: And the viability at 48 h, 1 µM [2]?
A: 89.2%

Q: And the fold change (FC) (Homo sapiens [3])?
A: 15.5

Q: What does the source list for `COc1ccc(-c2nc(Nc3ccc(CCN4CCc5cc(OC)c(OC)cc5C4)cc3)c3ccccc3n2)cc1OC`?
A: viability at 48 h, 1 µM [1]: 95.1%; viability at 48 h, 1 µM [2]: > 99%; fold change (FC) (Homo sapiens [3]): 17.2

Q: For `COc1cc2c(cc1OC)CN(CCc1ccc(Nc3nc(-c4ccc([N+](=O)[O-])cc4)nc4ccccc34)cc1)CC2`, which viability at 48 h, 1 µM [1] is on record?
A: 94.7%

Q: What about the viability at 48 h, 1 µM [2] of the same molecule?
A: > 99%

Q: What about the fold change (FC) (Homo sapiens [3]) of the same molecule?
A: 3

Q: Which results are given for `COc1ccc(C(=O)Nc2ccccc2C(=O)Nc2ccc(CCN3CCc4cc(OC)c(OC)cc4C3)cc2)cc1OC`?
A: viability at 48 h, 1 µM [1]: 97.5%; viability at 48 h, 1 µM [2]: > 99%; fold change (FC) (Homo sapiens [3]): 18.6; inhibition (Homo sapiens [4]): Active; inhibition (Homo sapiens [5]): Active; inhibition (Homo sapiens [6]): Active; Activity (Rattus norvegicus): Non-Toxic

Q: For `COc1cc2c(cc1OC)CN(CCc1ccc(Nc3nc(-c4ccccc4OC)nc4ccccc34)cc1)CC2`, which viability at 48 h, 1 µM [1] is on record?
A: > 99%

Q: And the viability at 48 h, 1 µM [2]?
A: > 99%

Q: What about the fold change (FC) (Homo sapiens [3]) of the same molecule?
A: 10.9

Q: With `COc1cccc(-c2nc(Nc3ccc(CCN4CCc5cc(OC)c(OC)cc5C4)cc3)c3ccccc3n2)c1` as the molecule, how does the viability at 48 h, 1 µM [1] read?
A: > 99%

Q: What about the viability at 48 h, 1 µM [2] of the same molecule?
A: > 99%

Q: What about the fold change (FC) (Homo sapiens [3]) of the same molecule?
A: 14.6

Q: With `COc1cc2c(cc1OC)CN(CCc1ccc(Nc3nc(-c4ccc(C(C)(C)C)cc4)nc4ccccc34)cc1)CC2` as the molecule, how does the viability at 48 h, 1 µM [1] read?
A: > 99%

Q: What about the viability at 48 h, 1 µM [2] of the same molecule?
A: 91.3%

Q: And the fold change (FC) (Homo sapiens [3])?
A: 1.9

Q: With `COc1cc2c(cc1OC)CN(CCc1ccc(Nc3nc(-c4cccc([N+](=O)[O-])c4)nc4ccccc34)cc1)CC2` as the molecule, how does the viability at 48 h, 1 µM [1] read?
A: > 99%

Q: And the viability at 48 h, 1 µM [2]?
A: > 99%

Q: What about the fold change (FC) (Homo sapiens [3]) of the same molecule?
A: 13.4

Q: With `COc1cc2c(cc1OC)CN(CCc1ccc(Nc3nc(-c4cccnc4)nc4ccccc34)cc1)CC2` as the molecule, how does the viability at 48 h, 1 µM [1] read?
A: > 99%

Q: What about the viability at 48 h, 1 µM [2] of the same molecule?
A: 97.9%

Q: And the fold change (FC) (Homo sapiens [3])?
A: 5.9

Q: With `COc1cccc2c1C(=O)c1c(O)c3c(c(O)c1C2=O)C[C@@](O)(C(=O)CO)C[C@@H]3O[C@H]1C[C@H](N)[C@H](O)[C@H](C)O1` [DOXORUBICIN] as the molecule, how does the pIC50 (K562 [7]) read?
A: 6.21

Q: What about the pIC50 (K562/A02 [8]) of the same molecule?
A: 4.05

Q: What about the pIC50 (HUVEC) of the same molecule?
A: 5.06

Q: And the “Ratio IC50” value [9]?
A: 144.8

Q: What about the viability at 5 µM (K562 [10]) of the same molecule?
A: 8.8%

Q: And the viability at 5 µM (K562/A02 [11])?
A: 96.4%

Q: What about the half-life [12] of the same molecule?
A: 1.6 h

Q: With `CC(=O)N1CCN(c2ccc(OCC3COC(Cn4ccnc4)(c4ccc(Cl)cc4Cl)O3)cc2)CC1` (configuration not stated) [KETOCONAZOLE] as the molecule, how does the “inhibition (INH)” value [13] read?
A: Dose-dependent effect

Q: Which results are given for `COc1cc2c(cc1OC)CN(CCc1ccc(Nc3nc(-c4ccccc4)nc4cc(Cl)ccc34)cc1)CC2`?
A: viability at 48 h, 1 µM [1]: > 99%; viability at 48 h, 1 µM [2]: 95.3%; fold change (FC) (Homo sapiens [3]): 8.2

Q: For `COc1ccc(CCN(C)CCCC(C#N)(c2ccc(OC)c(OC)c2)C(C)C)cc1OC` (configuration not stated), which viability at 48 h, 5 µM [14] is on record?
A: 88.3%

Q: And the Activity (Rattus norvegicus)?
A: Toxic

Q: What about the inhibition (Homo sapiens [15]) of the same molecule?
A: inactive

Q: And the inhibition (Homo sapiens [16])?
A: Active

Q: And the inhibition (Homo sapiens [17])?
A: Active

Q: What about the viability at 48 h, 5 µM (in vitro) of the same molecule?
A: > 99%

Q: For `COc1ccc(-c2nc(Nc3ccc(CCN4CCc5cc(OC)c(OC)cc5C4)cc3)c3ccccc3n2)cc1`, which viability at 48 h, 1 µM [1] is on record?
A: > 99%

Q: And the viability at 48 h, 1 µM [2]?
A: 85.2%

Q: What about the fold change (FC) (Homo sapiens [3]) of the same molecule?
A: 7.9

Q: What does the source list for `COc1cc2c(cc1OC)CN(CCc1ccc(Nc3nc(-c4cccc(C)c4)nc4ccccc34)cc1)CC2`?
A: viability at 48 h, 1 µM [1]: 92.9%; viability at 48 h, 1 µM [2]: 92.1%; fold change (FC) (Homo sapiens [3]): 8.9

Q: What does the source list for `COc1cc2c(cc1OC)CN(CCc1ccc(Nc3nc(-c4ccccc4)nc4cc(OC)c(OC)cc34)cc1)CC2`?
A: viability at 48 h, 1 µM [1]: > 99%; viability at 48 h, 1 µM [2]: 97.3%; fold change (FC) (Homo sapiens [3]): 10.1

Q: Which results are given for `COc1cc2c(cc1OC)CN(CCc1ccc(Nc3nc(-c4ccc(F)cc4)nc4ccccc34)cc1)CC2`?
A: viability at 48 h, 1 µM [1]: > 99%; viability at 48 h, 1 µM [2]: > 99%; fold change (FC) (Homo sapiens [3]): 3.3

Q: Which viability at 48 h, 1 µM [1] does the source give for `COc1cc2c(cc1OC)CN(CCc1ccc(Nc3nc(-c4ccc(Cl)cc4)nc4ccccc34)cc1)CC2` here?
A: > 99%

Q: What about the viability at 48 h, 1 µM [2] of the same molecule?
A: > 99%

Q: And the fold change (FC) (Homo sapiens [3])?
A: 6

Q: Which viability at 48 h, 1 µM [1] does the source give for `COc1cc2c(cc1OC)CN(CCc1ccc(Nc3nc(-c4ccc(C)cc4)nc4ccccc34)cc1)CC2` here?
A: 93.4%

Q: And the viability at 48 h, 1 µM [2]?
A: 94.2%

Q: And the fold change (FC) (Homo sapiens [3])?
A: 7.5
